Several values for one entry are separate records, joined by “and”; a condition that tells them apart may be missing. Equal values may be shown once.
Experiments:
[1] = tested on: B16; test: Antitumor efficacy against B-16 tumor cell line, activity is expressed as […] survival time (MST) at the dose of 1.6 mg/kg.; type: functional, organism-based; set-up: dose 1.6 mg/kg; settings: Mus musculus
In short: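 Mice bearing B-16 tumor were dosed once daily on days 1–9. Read-out was median survival time in days, with T/C relative to control MST.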

[2] = tested on: L1210; test: Antitumor efficacy against L1210 tumor cell line, activity is expressed as […] survival time (MST) at the dose of 10 mg/kg.; type: functional, organism-based; set-up: dose 10 mg/kg; settings: Mus musculus
In short: (§1)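 Murine L-1210 leukemia, ascitic form, with compound given on day 1 (a single ip dose on day 1 in mg/kg in one table). Activity was scored as median survival time in days, with T/C relative to untreated controls. A cisplatin positive control was run in each test.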

[3] = tested on: L1210; test: Antitumor efficacy against L1210 tumor cell line, activity is expressed as […] survival time (MST) at the dose of 6 mg/kg.; type: functional, organism-based; set-up: dose 6 mg/kg; settings: Mus musculus; in short: as §1
[4] = tested on: L1210; test: Antitumor efficacy against L1210 tumor cell line, activity is expressed as […] survival time (MST) at the dose of 8 mg/kg.; type: functional, organism-based; set-up: dose 8 mg/kg; settings: Mus musculus; in short: as §1
[5] = tested on: M5076; test: Antitumor efficacy against M5076 tumor cell line, activity is expressed as […] survival time (MST) at the dose of 4.8 mg/kg.; type: functional, organism-based; set-up: dose 4.8 mg/kg; settings: Mus musculus
In short: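 M5076 tumor-bearing mice were dosed on days 1 and 4. Median survival time in days was recorded and T/C calculated against control MST.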

[6] = tested on: M5076 (mouse); test: Antitumor efficacy against M5076 tumor cell line, activity is expressed as […] survival time (MST) at the dose of 4.8 mg/kg.

CISPLATIN was tested, and the MST [1] was 213, the Survival time as % of untreated control (T/C) [2] was 193 (2×) and 200 (2×) and 186 and the MST [3] was 150. For the same sequence, the MST [4] was 186 and 167 and 164, the MST [5] was 166 and the MST [6] was 200.

Source: ChEMBL document CHEMBL1124874, “Antitumor and DNA-binding properties of a group of oligomeric complexes of Pt(II) and Pt(IV)” (J Med Chem, 1990)
